Measurements as given in PMC8900268 (Journal of medicinal chemistry, 2021).

Legend:
BCL-XL [1] = target: BCL-XL (Homo sapiens, UniProt P40337+Q07817); assay: AlphaScreen displacement binding assay, BCL-XL; details: displacement of Biotin-Bad
BCL-2 [2] = target: BCL-2 (Homo sapiens, UniProt P10415+P40337); assay: AlphaScreen displacement binding assay, BCL-2; details: displacement of Biotin-Bim
human platelets = details: earlier study; ref 10a; cited from earlier work
MOLT-4 cells [3] = assay: MTS cell viability assay in MOLT-4 cells; assay type: cell-based; details: Homo sapiens, MOLT-4, 48 h, read-out: IC50, cell-killing potency in MOLT-4
RS4;11 cells = assay: MTS cell viability assay in RS4; assay type: cell-based; details: for IC50: Homo sapiens, RS4-11, 48 h, read-out: IC50, cell-killing potency in RS4;11; for activity loss (IC50 change) after pre-treatment with VHL-032: RS4;11 cells, 48 h, pre-treatment with VHL-032 (10 μM)
MOLT-4 cells [4] = details: ref 10a; cited from earlier work
[5] = target: {BCL-2:compound:VCB} ternary complexes (Homo sapiens, UniProt P10415+P40337); assay: NanoBRET ternary complex formation with BCL-2 and VCB in live 293T cells; assay type: cell-based; details: 6 h
Chain of {BCL-2:compound:VCB} ternary complexes (P10415 whole entry): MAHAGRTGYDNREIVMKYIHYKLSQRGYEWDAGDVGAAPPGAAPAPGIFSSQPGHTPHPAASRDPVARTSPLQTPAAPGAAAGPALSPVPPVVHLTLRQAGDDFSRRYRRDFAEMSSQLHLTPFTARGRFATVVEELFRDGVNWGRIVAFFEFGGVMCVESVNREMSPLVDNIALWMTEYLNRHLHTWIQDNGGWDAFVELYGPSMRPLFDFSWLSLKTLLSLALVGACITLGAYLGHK
Chain of {BCL-2:compound:VCB} ternary complexes (P40337 whole entry): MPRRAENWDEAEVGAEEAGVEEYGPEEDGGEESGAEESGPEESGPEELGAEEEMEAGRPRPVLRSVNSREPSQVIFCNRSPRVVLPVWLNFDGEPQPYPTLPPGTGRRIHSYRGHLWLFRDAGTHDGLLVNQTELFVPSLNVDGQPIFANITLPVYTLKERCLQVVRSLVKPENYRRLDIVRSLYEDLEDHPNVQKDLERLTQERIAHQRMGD
Chain of {BCL-2:compound:VCB} ternary complexes (Q15370 whole entry partner): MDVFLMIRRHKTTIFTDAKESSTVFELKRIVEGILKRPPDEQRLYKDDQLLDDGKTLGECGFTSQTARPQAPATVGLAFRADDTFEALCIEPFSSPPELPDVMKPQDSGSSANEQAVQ
Chain of {BCL-2:compound:VCB} ternary complexes (Q15369 whole entry partner): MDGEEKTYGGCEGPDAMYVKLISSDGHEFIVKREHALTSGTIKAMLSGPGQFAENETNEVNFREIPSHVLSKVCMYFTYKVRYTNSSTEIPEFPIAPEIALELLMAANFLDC
Method in brief: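 HEK 293T cells were transfected with 1 μg HaloTag-VHL, 10 ng HiBit-BCL-2 and 10 ng LgBit. After 24 h, 2×10^4 cells/well were placed in phenol-red-free Opti-MEM with 4% FBS ± HaloTag NanoBRET 618 ligand overnight at 37 °C. Serially diluted test compound was added for 6 h, then Nano-Glo substrate. mBRET ratio calculated. Mean ± s.e.m. of two independent experiments in triplicate.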

BCL-2:Bim interaction = BCL-2:Bim interaction (Homo sapiens, UniProt P10415); assay: Co-immunoprecipitation of Bim with BCL-2 in RS4; assay type: cell-based; details: RS4;11 cells, 12 h, immunoprecipitation with BCL-2
Chain of BCL-2:Bim interaction (P10415 whole entry): as the sequence (P10415 whole entry) above
Method in brief: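 RS4;11 cells were treated with test compound for 12 h, ±VHL-032. Lysis in IP buffer with protease/phosphatase inhibitors, then 15000 rpm spin. 1 mg lysate was precleared with mouse IgG and protein A/G agarose for 1 h at 4 °C. IP with 2 μg anti-BCL-2 (or IgG) overnight at 4 °C, then beads for 2 h. After three washes, immunoblotted for Bim. Inputs probed for Bim, BCL-2 and β-actin. Two independent experiments.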

BCL-2 with VCB = BCL-2 with VCB (Homo sapiens, UniProt P10415+P40337); assay: AlphaLISA cell-free ternary complex formation, BCL-2 and VCB; assay type: biochemical
Chain of BCL-2 with VCB (P10415 1-211 limits assumed): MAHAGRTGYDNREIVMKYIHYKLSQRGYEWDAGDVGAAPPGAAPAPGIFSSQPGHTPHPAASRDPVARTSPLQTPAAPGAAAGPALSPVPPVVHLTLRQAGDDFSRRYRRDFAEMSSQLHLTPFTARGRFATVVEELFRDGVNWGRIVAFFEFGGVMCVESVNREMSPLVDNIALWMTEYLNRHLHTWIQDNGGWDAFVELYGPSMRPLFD
Chain of BCL-2 with VCB (P40337 whole entry): as the sequence (P40337 whole entry) above
Chain of BCL-2 with VCB (Q15370 whole entry partner): as the sequence (Q15370 whole entry partner) above
Chain of BCL-2 with VCB (Q15369 whole entry partner): as the sequence (Q15369 whole entry partner) above
Chain of BCL-2 with VCB (Q13617 whole entry partner): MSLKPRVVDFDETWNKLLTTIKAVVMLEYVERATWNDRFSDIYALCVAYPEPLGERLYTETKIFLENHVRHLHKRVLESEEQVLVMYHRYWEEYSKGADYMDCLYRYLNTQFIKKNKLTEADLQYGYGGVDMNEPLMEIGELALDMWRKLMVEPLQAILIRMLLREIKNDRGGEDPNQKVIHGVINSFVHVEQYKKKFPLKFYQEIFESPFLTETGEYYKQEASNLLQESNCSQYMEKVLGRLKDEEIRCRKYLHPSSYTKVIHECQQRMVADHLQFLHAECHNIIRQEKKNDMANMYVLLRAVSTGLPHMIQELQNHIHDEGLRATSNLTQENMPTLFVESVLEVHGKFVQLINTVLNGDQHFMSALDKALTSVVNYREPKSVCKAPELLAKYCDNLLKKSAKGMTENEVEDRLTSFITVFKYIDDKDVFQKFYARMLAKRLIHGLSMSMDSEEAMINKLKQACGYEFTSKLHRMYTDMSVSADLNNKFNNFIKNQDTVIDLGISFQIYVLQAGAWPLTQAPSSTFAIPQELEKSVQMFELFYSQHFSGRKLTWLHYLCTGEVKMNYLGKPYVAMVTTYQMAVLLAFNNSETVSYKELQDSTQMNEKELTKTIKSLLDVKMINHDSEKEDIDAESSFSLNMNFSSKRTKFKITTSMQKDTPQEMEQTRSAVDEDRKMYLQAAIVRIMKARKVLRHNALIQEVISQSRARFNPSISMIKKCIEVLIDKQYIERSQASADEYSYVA
Method in brief: (§1)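 Recombinant His-tagged BCL-2 or BCL-XL and GST-tagged VHL–elongin B–elongin C–Cul2 (VCB) were each added at 20 nM with a 4× serial dilution of test compound. Buffer: 25 mM HEPES pH 7.5, 100 mM NaCl, 0.1% BSA, 0.005% Tween 20. Incubation 30 min at room temperature, then glutathione donor beads for 15 min and anti-His acceptor beads for 45 min, both in the dark. AlphaLISA luminescence plotted against log concentration.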

BCL-XL with VCB = BCL-XL with VCB (Homo sapiens, UniProt P40337+Q07817); assay: AlphaLISA cell-free ternary complex formation, BCL-XL and VCB; assay type: biochemical
Chain of BCL-XL with VCB (Q07817 1-212 limits assumed): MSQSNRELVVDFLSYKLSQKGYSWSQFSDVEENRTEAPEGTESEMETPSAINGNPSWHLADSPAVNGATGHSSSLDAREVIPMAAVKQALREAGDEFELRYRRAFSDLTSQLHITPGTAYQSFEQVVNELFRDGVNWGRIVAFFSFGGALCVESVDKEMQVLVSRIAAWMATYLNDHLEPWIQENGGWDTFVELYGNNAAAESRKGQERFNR
Chain of BCL-XL with VCB (P40337 whole entry): as the sequence (P40337 whole entry) above
Chain of BCL-XL with VCB (Q15370 whole entry partner): as the sequence (Q15370 whole entry partner) above
Chain of BCL-XL with VCB (Q15369 whole entry partner): as the sequence (Q15369 whole entry partner) above
Chain of BCL-XL with VCB (Q13617 whole entry partner): as the sequence (Q13617 whole entry partner) above
Method in brief: as §1

NCI-H211 cells = assay: Cell viability assay in NCI-H211 cells; assay type: cell-based; details: BCL-2/BCL-XL dual-dependent cells
Method in brief: (§2)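 Cells were seeded at 50,000/well in complete medium and dosed 30 min later at nine concentrations in triplicate. Viability was read by MTS after 48 h. Percentage viability was fitted by non-linear regression.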

MOLT-4 cells [6] = assay: Apoptosis induction in MOLT-4 cells; assay type: cell-based, human; details: caspase-3 mediated
Method in brief: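 MOLT-4 cells were given test compound for 16 h, then immunoblotted for cleaved and full caspase-3, cleaved and full PARP, and β-actin. Separately, cells (5×10^4/well) were pretreated ±2 μM QVD for 4 h, then given 10 nM compound for 48 h. Read by immunoblot, or by Annexin-V–Alexa Fluor 647 (1:50) plus PI (10 μg/mL) staining for 30 min at room temperature in the dark, then flow cytometry.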

BCL-2 [7] = target: BCL-2 (Homo sapiens, UniProt P10415); assay: BCL-2 degradation by western blotting in MOLT-4 and RS4; assay type: cell-based; details: 16 h
Chain of BCL-2 (Homo sapiens, UniProt P10415) (P10415 whole entry): as the sequence (P10415 whole entry) above

BCL-XL [8] = target: T1, BCL-XL (Homo sapiens, UniProt Q07817); assay: BCL-XL degradation in HEK 293T cells by immunoblotting; assay type: cell-based
T1 sequence (Q07817 whole entry): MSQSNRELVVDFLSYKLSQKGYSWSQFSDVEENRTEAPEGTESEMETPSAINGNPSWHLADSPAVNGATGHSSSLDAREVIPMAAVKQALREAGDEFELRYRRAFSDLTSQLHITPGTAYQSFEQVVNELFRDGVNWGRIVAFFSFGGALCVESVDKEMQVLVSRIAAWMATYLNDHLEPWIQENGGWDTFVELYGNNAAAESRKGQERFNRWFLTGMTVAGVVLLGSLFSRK
Method in brief: (§3)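 HEK 293T cells grown in DMEM with 10% FBS and 1% penicillin–streptomycin at 37 °C, 5% CO2, then treated with test compound. Lysates made with protease/phosphatase inhibitors, run on 4–20% Tris-glycine gels and transferred to PVDF. Blocked in 5% milk/TBS-Tween. Primary antibodies overnight at 4 °C, HRP secondary, ECL detection. Cleaved PARP probed as apoptosis marker.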

BCL-XL [9] = target: T1, BCL-XL; assay: BCL-XL protein levels in human platelets by western blotting; assay type: cell-based; details: 16 h treatment
Method in brief: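 Platelets came from purchased human platelet-rich plasma in acid citrate buffer with 1 μM PGE1 and 0.2 units/mL apyrase (final). They were pelleted at 1200 g for 10 min, washed and resuspended in HEPES Tyrode's buffer with the same PGE1/apyrase. Platelets were treated with test compound for 16 h, then immunoblotted for BCL-XL.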

MCL-1 = MCL-1 levels in HEK 293T cells by immunoblotting; assay type: cell-based
Method in brief: as §3

BCL-XL [10] = target: T1, BCL-XL; assay: BCL-XL degradation in MOLT-4 cells by western blotting; assay type: cell-based
Method in brief: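 MOLT-4 cells were exposed to test compound for 16 h across a concentration range. Other arms: 100 nM time course; 100 nM for 16 h, then washout; and pretreatment with 10 μM VHL-032 or 1 μM MG-132 before 12 h exposure. Lysates were immunoblotted for BCL-XL and β-actin. Band densities were normalised to β-actin. Mean ± SD of three independent experiments in triplicate.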

NCI-H146 cells = assay: Cell viability assay in NCI-H146 cells; assay type: cell-based; details: BCL-2/BCL-XL dual-dependent cells
Method in brief: as §2

Chain of BCL-XL (Homo sapiens, UniProt P40337+Q07817) (Q07817 1-212 limits assumed): as the sequence (Q07817 1-212 limits assumed) above
Chain of BCL-XL (Homo sapiens, UniProt P40337+Q07817) (P40337 whole entry): as the sequence (P40337 whole entry) above
Chain of BCL-XL (Homo sapiens, UniProt P40337+Q07817) (Q15369 whole entry partner): as the sequence (Q15369 whole entry partner) above
Chain of BCL-XL (Homo sapiens, UniProt P40337+Q07817) (Q15370 whole entry partner): as the sequence (Q15370 whole entry partner) above
Chain of BCL-XL (Homo sapiens, UniProt P40337+Q07817) (Q13617 whole entry partner): as the sequence (Q13617 whole entry partner) above
Chain of BCL-2 (Homo sapiens, UniProt P10415+P40337) (P10415 1-211 limits assumed): as the sequence (P10415 1-211 limits assumed) above
Chain of BCL-2 (Homo sapiens, UniProt P10415+P40337) (P40337 whole entry): as the sequence (P40337 whole entry) above
Chain of BCL-2 (Homo sapiens, UniProt P10415+P40337) (Q15369 whole entry partner): as the sequence (Q15369 whole entry partner) above
Chain of BCL-2 (Homo sapiens, UniProt P10415+P40337) (Q15370 whole entry partner): as the sequence (Q15370 whole entry partner) above
Chain of BCL-2 (Homo sapiens, UniProt P10415+P40337) (Q13617 whole entry partner): as the sequence (Q13617 whole entry partner) above

Row | Compound | activity loss (IC50 change) after pre-treatment with VHL-032 (RS4;11 cells) | formation of {BCL-2:compound:VCB} ternary complexes in live cells [5] | effect on BCL-2:Bim interaction (BCL-2:Bim interaction) | formation of ternary complexes with BCL-2 and VCB (BCL-2 with VCB) | formation of ternary complexes with BCL-XL and VCB (BCL-XL with VCB) | BCL-XL degradation (in words) (BCL-XL [10]) | IC50 (RS4;11 cells) [nM] | other results
1 | Cc1ncsc1-c1ccc([C@H](C)NC(=O)[C@@H]2C[C@@H](O)CN2C(=O)[C@@H](NC(=O)CCCCCC(=O)N2CCN(CC[C@H](CSc3ccccc3)Nc3ccc(S(=O)(=O)NC(=O)c4ccc(N5CCN(CC6=C(c7ccc(Cl)cc7)CCC(C)(C)C6)CC5)cc4)cc3S(=O)(=O)C(F)(F)F)CC2)C(C)(C)C)cc1 [DT2216] | no significant IC50 value changes | could not | minimal effect | – | – | – | 212 ± 27.4 | Kd (BCL-XL [1]; Kd BCL-XL w VHL, ternary binding, with GST-VCB): 2.18 ± 0.51 nM; Kd (BCL-XL [1]; Kd BCL-XL w/o VHL, binary binding, without VCB): 7.58 ± 0.62 nM; Kd (BCL-2 [2]; Kd BCL-2 w VHL, ternary binding, with GST-VCB): 1.46 ± 0.41 nM; Kd (BCL-2 [2]; Kd BCL-2 w/o VHL, binary binding, without VCB): 2.25 ± 0.33 nM; selectivity for MOLT-4 over human platelets (human platelets): ~ 200 fold; IC50 (MOLT-4 cells [3]): 75.3 ± 9.1 nM; fold more potent than warhead ABT-263 against MOLT-4 (MOLT-4 cells [4]): 4 fold
2 | Cc1ncsc1-c1ccc([C@H](C)NC(=O)[C@@H]2C[C@@H](O)CN2C(=O)[C@@H](NC(=O)CCCCCC(=O)NCC2(C)CCC(c3ccc(Cl)cc3)=C(CN3CCN(c4ccc(C(=O)NS(=O)(=O)c5ccc(N[C@H](CCN6CCOCC6)CSc6ccccc6)c(S(=O)(=O)C(F)(F)F)c5)cc4)CC3)C2)C(C)(C)C)cc1 (stereo partly drawn) [PP2, N^1-((4’-Chloro-4-methyl-6-((4-(4-(((4-(((R)-4-morpholino-1-(phenylthio)butan-2-yl)amino)-3-((trifluoromethyl)sulfonyl)phenyl)sulfonyl)carbamoyl)phenyl)piperazin-1-yl)methyl)-2,3,4,5-tetrahydro-[1,1’-biphenyl]-4-yl)methyl)-N^7-((S)-1-((2S,4R)-4-hydroxy-2-(((S)-1-(4-(4-methylthiazol-5-yl)phenyl)ethyl)carbamoyl)pyrrolidin-1-yl)-3,3-dimethyl-1-oxobutan-2-yl)heptanediamide] | – | – | – | – | – | – | 234 ± 21.6 | –
3 | Cc1ncsc1-c1ccc([C@H](C)NC(=O)[C@@H]2C[C@@H](O)CN2C(=O)[C@@H](NC(=O)CCCCCCCCC(=O)NC[C@@]2(C)CCC(c3ccc(Cl)cc3)=C(CN3CCN(c4ccc(C(=O)NS(=O)(=O)c5ccc(N[C@H](CCN6CCOCC6)CSc6ccccc6)c(S(=O)(=O)C(F)(F)F)c5)cc4)CC3)C2)C(C)(C)C)cc1 [PZ703a, N^1-(((S)-4’-Chloro-4-methyl-6-((4-(4-(((4-(((R)-4-morpholino-1-(phenylthio)butan-2-yl)amino)-3-((trifluoromethyl)sulfonyl)phenyl)sulfonyl)carbamoyl)phenyl)piperazin-1-yl)methyl)-2,3,4,5-tetrahydro-[1,1’-biphenyl]-4-yl)methyl)-N^10-((S)-1-((2S,4R)-4-hydroxy-2-(((S)-1-(4-(4-methylthiazol-5-yl)phenyl)ethyl)carbamoyl)pyrrolidin-1-yl)-3,3-dimethyl-1-oxobutan-2-yl)decanediamide] | 2.6 fold | able to form | – | can form stable ternary complexes | can form stable ternary complexes | – | – | –
4 | Cc1ncsc1-c1ccc([C@H](C)NC(=O)[C@@H]2C[C@H](O)CN2C(=O)[C@@H](NC(=O)CCCCCCCCC(=O)NC[C@]2(C)CCC(c3ccc(Cl)cc3)=C(CN3CCN(c4ccc(C(=O)NS(=O)(=O)c5ccc(N[C@H](CCN6CCOCC6)CSc6ccccc6)c(S(=O)(=O)C(F)(F)F)c5)cc4)CC3)C2)C(C)(C)C)cc1 [PZ703b-NC] | no significant IC50 value changes | could not | minimal effect | – | – | did not induce BCL-XL degradation | – | –

Second part, led by results:

Row | activity loss (IC50 change) after pre-treatment with VHL-032 (RS4;11 cells) | formation of {BCL-2:compound:VCB} ternary complexes in live cells [5] | effect on BCL-2:Bim interaction (BCL-2:Bim interaction) | formation of ternary complexes with BCL-2 and VCB (BCL-2 with VCB) | formation of ternary complexes with BCL-XL and VCB (BCL-XL with VCB) | BCL-XL degradation (in words) (BCL-XL [10]) | Compound | IC50 (RS4;11 cells) [nM] | other results
5 | – | able to form | – | – | – | – | Cc1ncsc1-c1ccc([C@H](C)NC(=O)[C@@H]2C[C@@H](O)CN2C(=O)[C@@H](NC(=O)CCCCCCCCC(=O)NCC2(C)CCC(c3ccc(Cl)cc3)=C(CN3CCN(c4ccc(C(=O)NS(=O)(=O)c5ccc(N[C@H](CCN6CCOCC6)CSc6ccccc6)c(S(=O)(=O)C(F)(F)F)c5)cc4)CC3)C2)C(C)(C)C)cc1 (stereo partly drawn) [PP5, N^1-((4’-Chloro-4-methyl-6-((4-(4-(((4-(((R)-4-morpholino-1-(phenylthio)butan-2-yl)amino)-3-((trifluoromethyl)sulfonyl)phenyl)sulfonyl)carbamoyl)phenyl)piperazin-1-yl)methyl)-2,3,4,5-tetrahydro-[1,1’-biphenyl]-4-yl)methyl)-N^10-((S)-1-((2S,4R)-4-hydroxy-2-(((S)-1-(4-(4-methylthiazol-5-yl)phenyl)ethyl)carbamoyl)pyrrolidin-1-yl)-3,3-dimethyl-1-oxobutan-2-yl)decanediamide] | – | –
6 | – | able to form | can inhibit BCL-2:Bim interaction | can form stable ternary complexes | can form stable ternary complexes | rapid and durable BCL-XL degradation | Cc1ncsc1-c1ccc([C@H](C)NC(=O)[C@@H]2C[C@@H](O)CN2C(=O)[C@@H](NC(=O)CCCCCCCCC(=O)NC[C@]2(C)CCC(c3ccc(Cl)cc3)=C(CN3CCN(c4ccc(C(=O)NS(=O)(=O)c5ccc(N[C@H](CCN6CCOCC6)CSc6ccccc6)c(S(=O)(=O)C(F)(F)F)c5)cc4)CC3)C2)C(C)(C)C)cc1 [PZ703b, N^1-(((R)-4’-Chloro-4-methyl-6-((4-(4-(((4-(((R)-4-morpholino-1-(phenylthio)butan-2-yl)amino)-3-((trifluoromethyl)sulfonyl)phenyl)sulfonyl)carbamoyl)phenyl)piperazin-1-yl)methyl)-2,3,4,5-tetrahydro-[1,1’-biphenyl]-4-yl)methyl)-N^10-((S)-1-((2S,4R)-4-hydroxy-2-(((S)-1-(4-(4-methylthiazol-5-yl)phenyl)ethyl)carbamoyl)pyrrolidin-1-yl)-3,3-dimethyl-1-oxobutan-2-yl)decanediamide] | – | killing of NCI-H211 cells (NCI-H211 cells): efficiently kill; induction of apoptosis in MOLT-4 cells (MOLT-4 cells [6]): potently induced apoptosis; BCL-2 degradation (in words) (BCL-2 [7]): did not observe significant BCL-2 degradation; BCL-XL degradation in HEK 293T cells (BCL-XL [8]): effectively induce BCL-XL degradation; effect on BCL-XL protein levels in platelets (BCL-XL [9]): did not cause significant changes; MCL-1 decrease in HEK 293T cells (MCL-1): no MCL-1 decrease was observed; killing of NCI-H146 cells (NCI-H146 cells): efficiently kill
